Values after ≈ are worked out from the molar mass of the structure shown. Active and inactive are the calls of the source. No cut-off for these calls is given here.
Assays:
[1] = test system: HOP-92; test: cells; assay type: functional; conditions: Homo sapiens, HOP-92, 72 h
[2] = test system: SW-620; test: cells; assay type: functional; conditions: Homo sapiens, SW-620, 72 h
[3] = test system: UACC-62; test: Growth inhibition of human UACC62 cells after 72 hrs by MTS assay; assay type: functional; conditions: UACC-62, 72 h
[4] = test system: U-251; test: cells; assay type: functional; conditions: Homo sapiens, U-251, 72 h
[5] = test system: MDA-MB-231; test: cells; assay type: functional; conditions: Homo sapiens, MDA-MB-231, 72 h
[6] = test system: ACHN; test: cells; assay type: functional; conditions: Homo sapiens, 72 h
[7] = test system: HT-29; test: Growth inhibition of human HT-29 cells after 72 hrs by MTS assay; assay type: functional; conditions: HT-29, 72 h
[8] = test system: BT-549; test: cells; assay type: functional; conditions: Homo sapiens, BT-549, 72 h
[9] = test system: 786-0; test: cells; assay type: functional; conditions: Homo sapiens, 786-0, 72 h
[10] = cells; assay type: functional; conditions: Homo sapiens, NCI/ADR-RES, 72 h
[11] = test system: PC-3; test: cells; assay type: functional; conditions: Homo sapiens, PC-3, 72 h
[12] = test system: A549; test: cells; assay type: functional; conditions: Homo sapiens, A549, 72 h
[13] = Apparent permeability from apical to basolateral side in human Caco2 cells at 10 uM; assay type: ADME, cell-based; conditions: Caco-2
Method in brief: (§1)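 Caco-2 monolayers, test compound at 10 μM. Apparent permeability measured in both directions, apical to basolateral and basolateral to apical. Efflux ratio = P_app B to A / P_app A to B. Run by a contract lab following published methods. Mean of three independent triplicate experiments.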

[14] = test system: SF-268; test: cells; assay type: functional; conditions: Homo sapiens, SF-268, 72 h
[15] = test system: M14; test: cells; assay type: functional; conditions: Homo sapiens, M14, 72 h
[16] = test system: SF-539; test: cells; assay type: functional; conditions: Homo sapiens, SF-539, 72 h
[17] = target: T1, Histone deacetylase (Homo sapiens) (UniProt Q13547+O15379+Q9UBN7+Q92769+Q9UQL6+Q8WUI4+Q9BY41+Q96DB2+P56524+Q9UKV0+Q969S8); test: Inhibition of HDAC in human MDA-MB-231 cells assessed as stimulation of histone H3 acetylation at 0.5 uM by Western blot; assay type: cell-based; conditions: TDE = time-dependent effect
Method in brief: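 Time course in MDA-MB-231 cells at 0.5 μM, sampled from 3 h up to 24 h. Lysed in RIPA (pH 7.5, protease and phosphatase inhibitors) at 4 °C, then 60 μg protein run on SDS-PAGE. Western blot with anti-acetyl-histone H3 and ECL detection.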

[18] = test system: NCI-H23; test: cells; assay type: functional; conditions: Homo sapiens, NCI-H23, 72 h
[19] = target: T1, Histone deacetylase (Homo sapiens); test: Inhibition of HDAC in human MDA-MB-231 cells assessed as stimulation of histone H3 acetylation at 5 uM incubated for 24 hrs by Western blot; assay type: cell-based
Method in brief: (§2)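 MDA-MB-231 cells in 35-mm dishes, dosed 24 h at graded concentrations, then trypsinized and PBS-washed. Lysed in RIPA (50 mM Tris-HCl pH 7.5, protease and phosphatase inhibitors) for 30 min at 4 °C, then cleared at 12,000g. Lysate, 60 μg protein by BCA, run on SDS-PAGE and PVDF. Blotted with anti-acetyl-histone H3 and HRP anti-rabbit, read by ECL.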

[20] = test system: SK-MEL-28; test: cells; assay type: functional; conditions: Homo sapiens, SK-MEL-28, 72 h
[21] = Half life in mouse liver microsomes; assay type: ADME, Microsome
[22] = test system: MDA-MB-435; test: cells; assay type: functional; conditions: Homo sapiens, MDA-MB-435, 72 h
[23] = test system: IGROV-1; test: cells; assay type: functional; conditions: Homo sapiens, IGROV-1, 72 h
[24] = Efflux ratio, ratio of apparent permeability from basolateral to apical side over apparent permeability from apical to basolateral side in human Caco2 cells at 10 uM; assay type: ADME, cell-based; conditions: Caco-2
Method in brief: as §1

[25] = test system: SK-MEL-5; test: cells; assay type: functional; conditions: Homo sapiens, SK-MEL-5, 72 h
[26] = test system: Malme-3M; test: cells; assay type: functional; conditions: Homo sapiens, 72 h
[27] = target: Cytochrome P450 3A4 (Homo sapiens, UniProt P08684); test: Inhibition of human CYP3A4; assay type: ADME
Chain of Cytochrome P450 3A4 (P08684 whole entry): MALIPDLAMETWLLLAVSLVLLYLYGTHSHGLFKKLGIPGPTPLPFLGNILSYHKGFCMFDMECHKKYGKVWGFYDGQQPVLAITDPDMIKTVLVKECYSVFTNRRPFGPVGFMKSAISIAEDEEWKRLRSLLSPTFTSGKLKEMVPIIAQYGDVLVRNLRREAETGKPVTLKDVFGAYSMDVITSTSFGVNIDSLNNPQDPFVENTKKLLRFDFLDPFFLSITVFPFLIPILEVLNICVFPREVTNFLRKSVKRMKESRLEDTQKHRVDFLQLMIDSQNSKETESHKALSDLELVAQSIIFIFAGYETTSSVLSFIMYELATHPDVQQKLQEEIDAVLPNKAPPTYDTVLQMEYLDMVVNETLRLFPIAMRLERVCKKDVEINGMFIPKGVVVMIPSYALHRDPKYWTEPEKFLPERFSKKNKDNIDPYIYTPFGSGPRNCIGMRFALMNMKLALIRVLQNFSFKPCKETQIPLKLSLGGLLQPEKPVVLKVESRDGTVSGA

[28] = test system: OVCAR-3; test: cells; assay type: functional; conditions: Homo sapiens, OVCAR-3, 72 h
[29] = test system: SK-OV-3; test: cells; assay type: functional; conditions: Homo sapiens, SK-OV-3, 72 h
[30] = test system: NCI-H522; test: cells; assay type: functional; conditions: Homo sapiens, NCI-H522, 72 h
[31] = target: T1, Histone deacetylase (Homo sapiens); test: Inhibition of HDAC in human MDA-MB-231 cells assessed as stimulation of histone H3 acetylation at 0.1 uM incubated for 24 hrs by Western blot; assay type: cell-based
Method in brief: as §2

[32] = test system: T47D; test: cells; assay type: functional; conditions: Homo sapiens, 72 h
[33] = test system: LOX IMVI; test: cells; assay type: functional; conditions: Homo sapiens, 72 h
[34] = Lipophilicity, log D of the compound in pH 7.4 PBS buffer; assay type: physicochemical
[35] = test system: SK-MEL-2; test: cells; assay type: functional; conditions: Homo sapiens, SK-MEL-2, 72 h
[36] = Solubility in pH 7.4 PBS buffer; assay type: physicochemical
[37] = test system: MDA-MB-468; test: cells; assay type: functional; conditions: Homo sapiens, MDA-MB-468, 72 h
[38] = Half life in artificial intestinal fluid; assay type: physicochemical
[39] = test system: OVCAR-8; test: cells; assay type: functional; conditions: Homo sapiens, OVCAR-8, 72 h
[40] = in vitro; conditions: human, MCF10A cells
[41] = test system: EKVX; test: cells; assay type: functional; conditions: Homo sapiens, 72 h
[42] = Half life in mouse plasma; assay type: ADME, cell-free
[43] = Half life in artificial gastric fluid; assay type: physicochemical
[44] = test system: K562; test: cells; assay type: functional; conditions: Homo sapiens, K562, 72 h
[45] = test system: CCRF-CEM; test: Growth inhibition of human CCRF-CEM cells after 72 hrs by MTS assay; assay type: functional
[46] = test system: HCT-15; test: cells; assay type: functional; conditions: Homo sapiens, HCT-15, 72 h
[47] = test system: KM12; test: cells; assay type: functional; conditions: Homo sapiens, KM12, 72 h

## CC(C)[C@@H](c1nc2ccccc2o1)n1cc(/C=C/C(=O)NO)nn1
[1]
  GI50: 10 nM
[2]
  GI50: 130 nM
[3]
  GI50: 140 nM
[4]
  GI50: 180 nM
[5]
  GI50: 520 nM
[6]
  GI50: 210 nM
[7]
  GI50: 79 nM
[8]
  GI50: 52 nM
[9]
  GI50: 170 nM
[10]
  GI50: 27 nM
[11]
  GI50: 120 nM
[12]
  GI50: 160 nM
[13]
  Papp A→B at 10 µM: 6.61 ×10⁻⁶ cm/s
[14]
  GI50: 330 nM
[15]
  GI50: 180 nM
[16]
  GI50: 240 nM
[17]
  inhibition: tde
[18]
  GI50: 140 nM
[19]
  histone H3 acetylation activity (active/not active): Active
[20]
  GI50: 220 nM
[21]
  half-life: 3.25 h
[22]
  GI50: 91 nM
[23]
  GI50: 56 nM
[24]
  efflux ratio at 10 µM: 1.15
[25]
  GI50: 100 nM
[26]
  GI50: 16 nM
[27]
  INH: 31.9 µM
[28]
  GI50: 220 nM
[29]
  GI50: 140 nM
[30]
  GI50: 13 nM
[31]
  inhibition: Active
[32]
  GI50: 51 nM
[33]
  GI50: 44 nM
[34]
  logD: 2
[35]
  GI50: 87 nM
[36]
  solubility: 20 µg/mL (≈ 61.1 µM)
[37]
  GI50: 150 nM
[38]
  half-life: > 24 h
[39]
  GI50: 84 nM
[40]
  GI50 at 48 h: 1600 nM
[41]
  GI50: 240 nM
[42]
  half-life: 32 h
[43]
  half-life: 9.4 h
[44]
  GI50: 88 nM
[45]
  GI50: 110 nM
[46]
  GI50: 470 nM
[47]
  GI50: 230 nM

Reference: ChEMBL document CHEMBL2034936, “Discovery and extensive in vitro evaluations of NK-HDAC-1: a chiral histone deacetylase inhibitor as a promising lead” (J Med Chem, 2012)
